Only some compounds are listed: those with a hit (about 1.5% of all), similar ones and a draw of the others.
S100A4 inh HTS = S100A4-myosin IIA interaction inhibition | 0.14% of 360,000 active | P26447 | inhibition, % at 10.7 µM | S100A4/TAMRA-MyoIIA peptide fluorescence polarization;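 active = mean inhibition of at least 70% across replicates, with every replicate also reaching that level; inconclusive = mean inhibition reaches 70% but some replicates fall short; inactive = mean inhibition below 70%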
Target sequence (P26447 whole entry, looked up): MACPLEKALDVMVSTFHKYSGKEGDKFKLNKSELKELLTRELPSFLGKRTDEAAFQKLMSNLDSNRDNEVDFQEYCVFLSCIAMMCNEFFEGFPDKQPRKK
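Material: S100A4 monomer protein / Buffer or medium: 50 mM HEPES pH 7.2, 10 mM CaCl2, 100 mM KCl / Times: 5 min incubation before reading / Benchmarks: neutral control DMSO, positive control TFP / Reagent: labelled myosin peptide probe, 5 nM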
PKA-R1A act = activators of PKA-R1A complex; P00514+P68181; PKA-R1A dissociation, Cy5-IP20 fluorescence polarization; scaled: DMSO 0%, 113 µM cGMP 100%; activation, % at 11.4 µM; 0.083% of 340,000 active; AID 504707;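 active = percent activation above the mean of all tested compounds plus 3 SD, cut at about 19% in these data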;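 note: higher means more PKAc released from R1A so a rise in polarization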
CRFR2-BP antag = antagonists of CRF-binding protein/CRF-R2 receptor complex; HEK293 CRF-R2/CRF-BP, CRF-induced calcium fluorescence; 0.59% of 350,000 active; inhibition, % at 11.8 µM;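 active = inhibition of the ligand-induced calcium signal above about 50% at the single tested concentration, limit read from the data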
SIRT5 block = blocks human SIRT5 desuccinylation of peptide | Q9NXA8 | Purified SirT5, succinyl-peptide AMC, trypsin-coupled fluorescence | inhibition, % at 15 µM | 1.1% of 330,000 active | AID 652115; in the data active = inhibition above about 15%; inconclusive = no clear call, values can overlap the other calls
PKA-R2B act = PKA-R2B complex activation. P22694+P31323. PKA-R2B holoenzyme dissociation, Cy5-IP20 fluorescence polarization; R2B truncated from residue 108, S112A mutant; 0% DMSO only, 100% 113 µM cGMP. activation, % at 11.4 µM. 0.079% of 340,000 active;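 active = activation above a cutoff set at the mean over all compounds plus 3 SD, cut at about 18% in these data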;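 note: higher means more holoenzyme dissociation and a rise in polarization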
Target sequence (P31323 whole entry, looked up, other chains not shown, the tested form may be a part): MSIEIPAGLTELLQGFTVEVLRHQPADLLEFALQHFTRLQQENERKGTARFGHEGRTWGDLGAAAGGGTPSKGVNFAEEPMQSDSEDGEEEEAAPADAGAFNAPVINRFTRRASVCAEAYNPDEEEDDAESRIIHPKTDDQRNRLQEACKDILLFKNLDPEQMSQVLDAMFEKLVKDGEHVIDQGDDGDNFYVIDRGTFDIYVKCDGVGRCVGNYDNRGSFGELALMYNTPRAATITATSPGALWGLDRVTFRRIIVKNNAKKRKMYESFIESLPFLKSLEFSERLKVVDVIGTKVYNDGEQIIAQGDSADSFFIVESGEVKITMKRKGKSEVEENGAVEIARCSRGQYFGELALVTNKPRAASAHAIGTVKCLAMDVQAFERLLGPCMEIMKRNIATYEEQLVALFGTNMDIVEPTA
Numbers stand for hits; – = inactive; ? = inconclusive; · = not tested or not shown; ! = not active in a repeat.

SMILES | S100A4 inh HTS | PKA-R1A act | CRFR2-BP antag | SIRT5 block | PKA-R2B act
Cc1ccccc1-c1cnc2c(c1)C(=O)N([C@H](C)CO)C[C@H](C)[C@H](CN(C)Cc1ccncc1)O2 | – | · | · | – | ·
O=C(N/N=C/c1c[nH]c2ccccc12)c1ccncc1 | – | – | – | – | –
COc1cccc(C2CCCN2Cc2nc(-c3cnccn3)no2)c1 (stereo not drawn) | – | – | 116 | – | –
Cc1ccc(C)c(NCC(=O)NNC(=S)Nc2ccccc2)c1 | – | – | – | 18 | –
CC=Cc1ccc2n(c1=O)C[C@H]1[C@H](CO)[C@@H](C(=O)NCCC)[C@@H]2N1Cc1ccccc1 (mixture of isomers) | – | · | · | – | ·
COc1ccccc1-c1ccc2c(c1)O[C@H](CN(C)S(=O)(=O)c1ccccc1)[C@@H](C)CN([C@H](C)CO)S2(=O)=O | – | · | · | – | ·
CCCN(C)C[C@H]1Oc2cc(C#CCC3CCCC3)ccc2S(=O)(=O)N([C@H](C)CO)C[C@@H]1C | – | · | · | 19 | ·
C[C@H]1CN([C@@H](C)CO)S(=O)(=O)c2ccc(/C=C/c3ccccc3)cc2O[C@H]1CN(C)C(=O)Nc1cc(F)ccc1F | – | · | · | 22.3 | ·
C[C@@H]1CN([C@H](C)CO)C(=O)Cc2cc(NS(=O)(=O)c3ccc(F)cc3)ccc2O[C@@H]1CN(C)C(=O)Nc1ccc(F)cc1 | – | · | · | – | ·
O=C(O)c1ccccc1/C=N/NC(=O)c1cc(-c2ccco2)nc2ccccc12 | – | – | – | 19 | –
COc1ccc(S(=O)(=O)N(C)C[C@@H]2OCCCC[C@H](C)Oc3ccc(NS(=O)(=O)c4ccc(Cl)cc4)cc3C(=O)N([C@@H](C)CO)C[C@@H]2C)cc1 | – | · | · | – | ·
C[C@H]1CN([C@@H](C)CO)S(=O)(=O)c2ccc(C3=CCCC3)cc2O[C@@H]1CN(C)S(=O)(=O)c1ccc(F)cc1 | – | · | · | – | ·
O=C(C1CCCN(S(=O)(=O)c2cccc3cccnc23)C1)N1CCN(c2ccc(F)cc2)CC1 (stereo not drawn) | – | – | 79.0 | – | –
CCNC(=O)CCSc1nnc(-c2ccncc2)o1 | – | – | – | 20.2 | –
CN(C)c1ccc2cc(S(=O)(=O)O)cc(O)c2c1 | – | – | – | 22 | –
Cc1[nH]n(CCC#N)c(=O)c1CC(=O)N1CCN(c2ccccc2)CC1 | – | – | 60 | – | –
Cc1ccc(S(=O)(=O)N(C)C[C@H]2Oc3ccc(NC(=O)NC(C)C)cc3C(=O)N([C@H](C)CO)C[C@@H]2C)cc1 | – | · | · | – | ·
Cc1cccc(C)c1N1CCN(C(=O)c2ccc3c(c2)OCO3)CC1 | – | – | 61.1 | – | –
COc1cccc(C2C(C#N)=C(N)OC(C(C)(C)C)=C2C#N)c1 (stereo not drawn) | · | – | – | · | –
O=C(Nc1cc(Br)ccc1C(=O)NCc1cccc(O)c1)c1ccccc1 | – | · | · | – | ·
CCOCCCNC(=O)N1CCOCC1 | · | – | – | · | –
COCCCNC(=O)c1ccc(CN2CCc3ccccc3C2)cc1 | – | – | – | 22.9 | –
N#Cc1c(Cl)nsc1NC(=O)c1ccccc1 | – | – | 56 | – | –
COc1ccccc1N1CCN(C(=O)/C=C/c2cccs2)CC1 | · | – | 80 | · | –
C[C@H](CO)N1C[C@H](C)[C@H](CN(C)S(=O)(=O)c2ccc(F)cc2)Oc2cc(C3=CCCCC3)ccc2S1(=O)=O | – | · | · | 32.0 | ·
SMILES | S100A4 inh HTS | PKA-R1A act | CRFR2-BP antag | SIRT5 block | PKA-R2B act
C[C@@H]1CN([C@@H](C)CO)S(=O)(=O)c2ccc(C3=CCCCC3)cc2O[C@@H]1CN(C)S(=O)(=O)c1ccc(F)cc1 | – | · | · | 22.3 | ·
Cc1cccc(N2NC(=O)/C(=C/c3ccc(-c4ccc(Cl)c(C(=O)O)c4)o3)C2=O)c1 | – | – | – | 16 | –
COc1ccc(CN(C)C[C@@H]2Oc3ccc(NS(=O)(=O)c4cn(C)cn4)cc3CC(=O)N([C@@H](C)CO)C[C@H]2C)cc1 | – | · | · | – | ·
CN(C)/C=C/C(=O)c1ccc(Cl)c([N+](=O)[O-])c1 | – | – | – | 17 | –
COc1ccc(S(=O)(=O)Nc2ccc3c(c2)C(=O)N([C@H](C)CO)C[C@H](C)[C@H](CN(C)S(=O)(=O)c2ccc(Cl)cc2)OCCCC[C@H](C)O3)cc1 | – | · | · | 16 | ·
COc1cccc(-c2ccc([C@@H]3[C@@H](CO)N(C(C)=O)C34CN(C(C)=O)C4)cc2)c1 | – | · | · | – | ·
C[C@H]1CN([C@@H](C)CO)C(=O)c2cc(Br)cnc2O[C@H]1CN(C)C(=O)c1ccccn1 | – | – | – | 19! | –
Cc1ccc(CN2CC(=O)N3[C@H]4c5cc(C)ccc5OC[C@@H]4[C@H](c4ccccc4)[C@]3(C)C2=O)cc1 | – | – | – | · | –
COc1ccc(CN(C(=O)c2ccco2)c2ccc(C)c(C)c2)cc1 | – | – | – | 112.0 | –
C[C@@H]1CN([C@H](C)CO)S(=O)(=O)c2ccc(/C=C/c3ccccc3)cc2O[C@H]1CN(C)C(=O)Nc1ccc(F)cc1 | – | · | · | – | ·
C/C=C(/C)C(=O)O[C@@H]1c2c(ccc3ccc(=O)oc23)OC(C)(C)[C@@H]1OC(=O)/C(C)=C\C | – | – | – | 31 | –
COCC(=O)Nc1ccc2c(c1)C(=O)N(C)C[C@@H](OC)[C@H](C)CN(Cc1cc(-c3ccccc3)on1)[C@H](C)CO2 | – | · | · | – | ·
Cc1ccccc1-c1nn[nH]n1 | · | – | – | · | –
C[C@H](CO)N1C[C@H](C)[C@H](CN(C)S(=O)(=O)c2cccs2)OCCCC[C@H](C)Oc2ccc(NS(C)(=O)=O)cc2C1=O | – | · | · | – | ·
COc1ccc(S(=O)(=O)Nc2ccc3c(c2)C(=O)N([C@H](C)CO)C[C@@H](C)[C@@H](CN(C)S(=O)(=O)c2ccc(Cl)cc2)OCCCC[C@H](C)O3)cc1 | – | · | · | – | ·
CCS(=O)(=O)Nc1ccc2c(c1)C(=O)N(C)C[C@@H](OC)[C@@H](C)CN(C(C)=O)[C@H](C)CO2 | 98 | · | · | – | ·
C[C@H](CO)N1C[C@H](C)[C@@H](CN(C)S(=O)(=O)c2cn(C)cn2)Oc2ccc(NC(=O)CCCN(C)C)cc2C1=O | – | · | · | – | ·
C[C@@H]1CN([C@@H](C)CO)C(=O)Cc2cc(NC(=O)CCC(F)(F)F)ccc2O[C@H]1CN(C)Cc1ccc(C(F)(F)F)cc1 | – | · | · | – | ·
C[C@H]1CN([C@@H](C)CO)S(=O)(=O)c2ccc(C#CC(C)(C)O)cc2O[C@@H]1CN(C)Cc1ccc(F)cc1 | – | · | · | 16 | ·
C/C=C/c1ccc([C@@H]2[C@@H](CO)N(C(=O)C3CC3)C23CN(S(=O)(=O)CC)C3)cc1 | – | · | · | – | ·
